Results reported in ChEMBL document CHEMBL1833819, “Dihydroquinazolines as a novel class of Trypanosoma brucei trypanothione reductase inhibitors: discovery, synthesis, and characterization of their binding mode by protein crystallography” (J Med Chem, 2011).

Columns and labels:
Trypanothione reductase [1] = molecular target: T1, Trypanothione reductase (Trypanosoma brucei brucei, UniProt P39051); experiment: Inhibition of recombinant trypanothione reductase from Trypanosoma brucei brucei S427 by DTNB-coupled spectrophotometric assay
How it was run: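 Recombinant T. brucei brucei S427 TryR tested in a nonenzymatically coupled spectrophotometric assay, where DTNB reduction to TNB is followed as A412 increase. IC50 is the mean of independent duplicates (at least two replicates).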

Trypanothione reductase [2] = molecular target: T1, Trypanothione reductase; experiment: Mixed type inhibition of recombinant trypanothione reductase from Trypanosoma brucei brucei S427 by Lineweaver burk method
[3] = tested on: Trypanosoma brucei brucei; experiment: Antitrypanosomal activity against blood stream form Trypanosoma brucei brucei by resazurin fluorescence-based viability assay; format: functional, organism-based
How it was run: (§1)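 Bloodstream-form T. b. brucei parasites and MRC5 cells were assayed in resazurin fluorescence-based viability tests. […] Pentamidine served as the positive control in all T. brucei plates.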

MRC5 = experiment: Cytotoxicity against human MRC5 cells by resazurin fluorescence-based viability assay; format: cell-based; how it was run: as §1
Trypanothione reductase [4] = molecular target: T1, Trypanothione reductase; experiment: Competitive inhibition of recombinant trypanothione reductase from Trypanosoma brucei brucei S427 by Lineweaver burk method
Trypanothione reductase [5] = molecular target: Trypanothione reductase (Trypanosoma cruzi, UniProt P28593); experiment: Inhibition of trypanothione reductase from Trypanosoma cruzi by DTNB-coupled spectrophotometric assay
[6] = molecular target: T2, Glutathione reductase, mitochondrial (Homo sapiens, UniProt P00390); experiment: Inhibition of human glutathione reductase
T2 sequence (P00390 whole entry): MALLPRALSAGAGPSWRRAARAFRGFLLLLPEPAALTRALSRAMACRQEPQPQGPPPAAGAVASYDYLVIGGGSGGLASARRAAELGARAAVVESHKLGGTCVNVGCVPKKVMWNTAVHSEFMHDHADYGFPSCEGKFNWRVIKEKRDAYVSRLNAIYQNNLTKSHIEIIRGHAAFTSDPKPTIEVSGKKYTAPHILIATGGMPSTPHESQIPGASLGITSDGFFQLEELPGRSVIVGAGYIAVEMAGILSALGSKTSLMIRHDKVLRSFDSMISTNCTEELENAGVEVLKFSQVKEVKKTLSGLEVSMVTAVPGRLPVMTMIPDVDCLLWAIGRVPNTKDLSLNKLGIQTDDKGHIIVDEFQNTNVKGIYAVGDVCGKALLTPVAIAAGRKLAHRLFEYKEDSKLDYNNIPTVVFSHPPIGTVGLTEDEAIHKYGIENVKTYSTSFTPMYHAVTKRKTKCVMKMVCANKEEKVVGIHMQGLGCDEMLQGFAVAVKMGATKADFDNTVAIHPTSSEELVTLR

T1 sequence (P39051 whole entry): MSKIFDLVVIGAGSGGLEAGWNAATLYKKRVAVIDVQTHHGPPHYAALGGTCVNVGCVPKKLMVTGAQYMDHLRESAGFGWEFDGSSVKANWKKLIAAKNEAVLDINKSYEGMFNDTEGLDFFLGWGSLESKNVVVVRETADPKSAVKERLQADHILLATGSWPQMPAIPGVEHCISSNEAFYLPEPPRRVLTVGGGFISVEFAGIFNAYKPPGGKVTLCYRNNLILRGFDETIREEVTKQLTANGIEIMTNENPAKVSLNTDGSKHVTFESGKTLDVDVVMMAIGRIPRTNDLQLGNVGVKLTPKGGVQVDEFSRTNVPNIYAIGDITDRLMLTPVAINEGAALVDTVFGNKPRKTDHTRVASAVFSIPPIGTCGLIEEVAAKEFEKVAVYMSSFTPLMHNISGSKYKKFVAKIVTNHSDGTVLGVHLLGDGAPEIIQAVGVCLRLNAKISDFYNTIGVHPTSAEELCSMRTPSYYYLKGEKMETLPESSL
Trypanothione reductase (Trypanosoma cruzi, UniProt P28593), sequence (P28593 whole entry): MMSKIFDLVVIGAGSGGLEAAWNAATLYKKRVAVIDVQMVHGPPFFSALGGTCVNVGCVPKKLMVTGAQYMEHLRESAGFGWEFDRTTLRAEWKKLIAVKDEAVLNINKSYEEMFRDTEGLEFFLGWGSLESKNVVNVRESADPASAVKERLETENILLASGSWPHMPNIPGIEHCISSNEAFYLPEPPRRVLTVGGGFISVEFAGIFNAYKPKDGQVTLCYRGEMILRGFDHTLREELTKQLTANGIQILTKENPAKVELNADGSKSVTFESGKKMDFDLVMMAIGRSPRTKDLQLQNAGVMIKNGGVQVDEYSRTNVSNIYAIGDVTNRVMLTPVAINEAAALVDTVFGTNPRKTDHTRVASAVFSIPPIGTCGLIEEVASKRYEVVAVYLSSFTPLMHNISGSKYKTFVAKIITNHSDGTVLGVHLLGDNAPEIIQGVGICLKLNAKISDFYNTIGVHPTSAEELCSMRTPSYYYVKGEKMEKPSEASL

Row | Structure (SMILES) | IC50 (Trypanothione reductase [1]) [µM] | Ki (Trypanothione reductase [2]) [µM] | EC50 [3] [µM] | EC50 (MRC5) [µM] | Ki (Trypanothione reductase [4]) [µM] | IC50 (Trypanothione reductase [5]) [µM] | IC50 [6] [µM]
1 | CC1=Nc2ccc(Cl)cc2C(c2ccccc2)N1CCNC(=O)c1ccco1 (racemic) | 0.86 | 2.27 | 19 | 22 | 0.44 | – | –
2 | CC1=Nc2ccc(Cl)cc2C(c2ccccc2)N1CCN1CCN(C)CC1 (racemic) | 0.93 | – | – | 4.6 | 0.32 | – | –
3 | CC1=Nc2ccc(Cl)cc2C(c2ccc(C)cc2)N1CCCN(C)C (racemic) | 0.23 | 1.46 | 0.73 | 1.9 | 0.19 | – | –
4 | COC(=O)CN1C(C)=Nc2ccc(Br)cc2C1c1ccccc1 (racemic) | 6.8 | – | 40 | – | – | 19 | > 100
5 | COC(=O)CN1C(C)=Nc2ccc(C)cc2C1c1ccccc1 (racemic) | 67 | – | – | – | – | 38 | –
6 | CC1=Nc2ccc(Cl)cc2C(c2ccccc2)N1Cc1ccccc1 (racemic) | 0.93 | – | 13 | 46 | – | – | –
7 | CC1=Nc2ccc(I)cc2C(c2ccccc2)N1CCN1CCCCC1 (racemic) | 0.35 | – | 0.55 | 6.8 | – | – | –
8 | CC1=Nc2ccccc2C(c2ccccc2)N1CCN1CCCCC1 (racemic) | 0.78 | – | 12 | 23 | – | – | –
9 | CC1=Nc2ccc(Cl)cc2C(c2ccccc2)N1CCN1CCN(C(=O)CN(C)C)CC1 (racemic) | 0.37 | 1.78 | 5.6 | 6 | 0.27 | – | –
10 | CC1=Nc2ccc(Br)cc2C(c2ccccc2)N1CCN1CCCCC1 (racemic) | 0.79 | – | 0.44 | 8.4 | – | – | –
11 | CC1=Nc2ccc(Cl)cc2C(c2cccc(F)c2)N1CCN1CCCCC1 (centres undefined) | 0.9 | – | 2 | 10 | – | – | –
